Laboratory results as given in ChEMBL document CHEMBL2311289, “Novel 2-aminooctahydrocyclopentalene-3a-carboxamides as potent CCR2 antagonists” (Bioorg Med Chem Lett, 2013).

Tests used:
[1] = target: C-C chemokine receptor type 2 (Homo sapiens, UniProt P41597); experiment: Binding affinity to human CCR2
[2] = target: Voltage-gated inwardly rectifying potassium channel KCNH2 (Homo sapiens, UniProt Q12809); experiment: Binding affinity to human ERG
[3] = AUC in dog at 10 mg/kg, po; format: ADME, organism-based, Canis lupus familiaris; parameters: dose 10 mg/kg, route oral; conditions: plasma
How it was run: (§1)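 Dog pharmacokinetics: oral dosing at 10 mpk in 0.5% methocel and intravenous dosing at 2 mpk in 20% HPbCD. Readouts were systemic clearance, Vdss, oral t1/2 and oral AUC.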

[4] = Oral bioavailability in dog at 10 mg/kg; format: ADME, organism-based, Canis lupus familiaris; conditions: in vivo
[5] = Half life in dog at 10 mg/kg, po; format: ADME, organism-based, Canis lupus familiaris; parameters: dose 10 mg/kg, route oral; conditions: in vivo; how it was run: as §1
[6] = Volume of distribution at steady state in dog at 10 mg/kg, po and 2 mg/kg iv; format: ADME, organism-based, Canis lupus familiaris; conditions: in vivo, read-out: Vdss; how it was run: as §1
[7] = Clearance in dog at 10 mg/kg, po and 2 mg/kg iv; format: ADME, organism-based, Canis lupus familiaris; conditions: in vivo; how it was run: as §1
Mus musculus [8] = experiment: Antiinflammatory activity in thioglycollate-induced mouse peritonitis model expressing human CCR2 assessed as inhibition of macrophage infiltration administered as po bid; format: functional
How it was run: (§2)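 Acute inflammation model: peritonitis was induced with thioglycollate in mCCR2 knock-out/hCCR2 knock-in mice. Compound was given orally, and infiltration of macrophages into the peritoneum was measured.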

Mus musculus [9] = experiment: Antiinflammatory activity in thioglycollate-induced mouse peritonitis model expressing human CCR2 assessed as inhibition of macrophage infiltration at 10 mg/kg, po bid relative to control; format: functional; how it was run: as §2
Mus musculus [10] = experiment: Antiinflammatory activity in thioglycollate-induced mouse peritonitis model expressing human CCR2 assessed as inhibition of macrophage infiltration at 3 mg/kg, po bid relative to control; format: functional; how it was run: as §2
Mus musculus [11] = experiment: Antiinflammatory activity in thioglycollate-induced mouse peritonitis model expressing human CCR2 assessed as inhibition of macrophage infiltration at 1 mg/kg, po bid relative to control; format: functional; how it was run: as §2
Mus musculus [12] = experiment: Antiinflammatory activity in thioglycollate-induced mouse peritonitis model expressing human CCR2 assessed as inhibition of macrophage infiltration at 0.3 mg/kg, po bid relative to control; format: functional; how it was run: as §2
Cytochrome P450 2C9 = Cytochrome P450 2C9 (Homo sapiens, UniProt P11712); experiment: Inhibition of human CYP2C9; format: ADME
Cytochrome P450 3A4 = Cytochrome P450 3A4 (Homo sapiens, UniProt P08684); experiment: Inhibition of human CYP3A4; format: ADME
Cytochrome P450 2D6 = Cytochrome P450 2D6 (Homo sapiens, UniProt P10635); experiment: Inhibition of human CYP2D6; format: ADME
Cytochrome P450 2C19 = Cytochrome P450 2C19 (Homo sapiens, UniProt P33261); experiment: Inhibition of human CYP2C19; format: ADME
Cytochrome P450 1A2 = target: T1, Cytochrome P450 1A2 (Homo sapiens, UniProt P05177); experiment: Inhibition of human CYP1A2; format: ADME
T1 sequence (P05177 whole entry): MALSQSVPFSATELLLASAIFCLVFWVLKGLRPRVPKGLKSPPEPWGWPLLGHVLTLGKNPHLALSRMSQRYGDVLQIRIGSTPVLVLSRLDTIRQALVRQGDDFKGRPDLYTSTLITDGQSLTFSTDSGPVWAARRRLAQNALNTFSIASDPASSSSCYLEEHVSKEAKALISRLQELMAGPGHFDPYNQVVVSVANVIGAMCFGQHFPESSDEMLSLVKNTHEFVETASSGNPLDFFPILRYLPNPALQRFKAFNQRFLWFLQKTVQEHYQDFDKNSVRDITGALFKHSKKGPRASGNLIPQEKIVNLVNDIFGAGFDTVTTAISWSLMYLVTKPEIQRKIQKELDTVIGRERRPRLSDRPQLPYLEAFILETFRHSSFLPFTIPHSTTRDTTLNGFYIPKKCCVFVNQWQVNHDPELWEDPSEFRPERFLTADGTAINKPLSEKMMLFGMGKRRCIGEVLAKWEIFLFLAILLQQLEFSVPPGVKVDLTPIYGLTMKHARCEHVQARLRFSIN

Sequence of Voltage-gated inwardly rectifying potassium channel KCNH2 (Q12809 whole entry): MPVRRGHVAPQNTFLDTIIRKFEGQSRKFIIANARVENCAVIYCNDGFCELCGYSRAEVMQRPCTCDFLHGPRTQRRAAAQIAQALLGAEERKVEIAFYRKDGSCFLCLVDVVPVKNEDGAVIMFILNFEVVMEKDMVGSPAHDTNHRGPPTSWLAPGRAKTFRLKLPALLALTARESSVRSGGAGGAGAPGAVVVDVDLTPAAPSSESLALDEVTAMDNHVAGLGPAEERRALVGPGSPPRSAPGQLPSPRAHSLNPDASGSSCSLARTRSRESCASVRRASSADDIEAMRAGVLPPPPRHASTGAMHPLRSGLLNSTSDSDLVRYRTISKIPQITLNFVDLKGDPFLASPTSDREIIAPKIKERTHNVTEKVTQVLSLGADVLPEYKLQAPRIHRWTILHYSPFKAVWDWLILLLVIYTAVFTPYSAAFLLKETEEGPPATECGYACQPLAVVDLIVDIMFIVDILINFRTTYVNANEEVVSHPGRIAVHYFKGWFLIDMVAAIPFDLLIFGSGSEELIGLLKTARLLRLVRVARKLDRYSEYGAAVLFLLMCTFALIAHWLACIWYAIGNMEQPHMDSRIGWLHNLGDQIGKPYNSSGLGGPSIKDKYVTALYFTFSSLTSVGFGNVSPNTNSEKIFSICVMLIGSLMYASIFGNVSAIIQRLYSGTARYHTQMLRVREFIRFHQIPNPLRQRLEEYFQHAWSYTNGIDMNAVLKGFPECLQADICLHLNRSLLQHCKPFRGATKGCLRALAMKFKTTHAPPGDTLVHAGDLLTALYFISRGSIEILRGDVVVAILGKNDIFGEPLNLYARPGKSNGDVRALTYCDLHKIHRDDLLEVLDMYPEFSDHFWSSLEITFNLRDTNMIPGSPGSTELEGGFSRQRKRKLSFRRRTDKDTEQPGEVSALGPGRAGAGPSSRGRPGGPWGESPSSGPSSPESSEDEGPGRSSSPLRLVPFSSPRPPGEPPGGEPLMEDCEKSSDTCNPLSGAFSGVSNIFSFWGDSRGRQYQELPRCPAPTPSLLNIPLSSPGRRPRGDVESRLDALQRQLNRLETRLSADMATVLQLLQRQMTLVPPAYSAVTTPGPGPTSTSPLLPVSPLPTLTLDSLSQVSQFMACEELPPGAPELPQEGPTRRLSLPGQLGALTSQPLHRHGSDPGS
Sequence of C-C chemokine receptor type 2 (P41597 whole entry): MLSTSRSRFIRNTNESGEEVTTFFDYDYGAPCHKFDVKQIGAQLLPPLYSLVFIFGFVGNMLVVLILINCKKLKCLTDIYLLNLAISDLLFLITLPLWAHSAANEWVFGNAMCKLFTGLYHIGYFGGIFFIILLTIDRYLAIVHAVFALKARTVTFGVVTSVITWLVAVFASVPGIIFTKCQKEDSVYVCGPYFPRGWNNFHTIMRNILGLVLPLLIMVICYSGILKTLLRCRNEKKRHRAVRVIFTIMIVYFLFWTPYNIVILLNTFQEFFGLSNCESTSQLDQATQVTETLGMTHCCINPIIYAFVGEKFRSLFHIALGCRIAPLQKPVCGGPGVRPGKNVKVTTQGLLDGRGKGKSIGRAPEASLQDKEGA
Sequence of Cytochrome P450 2C9 (P11712 whole entry): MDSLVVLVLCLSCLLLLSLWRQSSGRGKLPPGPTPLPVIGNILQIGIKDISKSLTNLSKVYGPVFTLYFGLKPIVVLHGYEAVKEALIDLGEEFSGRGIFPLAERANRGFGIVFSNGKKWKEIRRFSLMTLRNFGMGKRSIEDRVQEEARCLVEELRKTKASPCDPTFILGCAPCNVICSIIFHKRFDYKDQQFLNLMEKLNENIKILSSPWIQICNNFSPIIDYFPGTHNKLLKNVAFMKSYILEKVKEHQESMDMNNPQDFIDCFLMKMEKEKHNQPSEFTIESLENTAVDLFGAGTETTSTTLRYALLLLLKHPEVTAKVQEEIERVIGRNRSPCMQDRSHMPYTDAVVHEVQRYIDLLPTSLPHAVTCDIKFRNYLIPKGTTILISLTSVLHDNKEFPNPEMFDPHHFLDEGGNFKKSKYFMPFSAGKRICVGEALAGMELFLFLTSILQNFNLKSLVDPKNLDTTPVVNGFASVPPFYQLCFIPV
Sequence of Cytochrome P450 2C19 (P33261 whole entry): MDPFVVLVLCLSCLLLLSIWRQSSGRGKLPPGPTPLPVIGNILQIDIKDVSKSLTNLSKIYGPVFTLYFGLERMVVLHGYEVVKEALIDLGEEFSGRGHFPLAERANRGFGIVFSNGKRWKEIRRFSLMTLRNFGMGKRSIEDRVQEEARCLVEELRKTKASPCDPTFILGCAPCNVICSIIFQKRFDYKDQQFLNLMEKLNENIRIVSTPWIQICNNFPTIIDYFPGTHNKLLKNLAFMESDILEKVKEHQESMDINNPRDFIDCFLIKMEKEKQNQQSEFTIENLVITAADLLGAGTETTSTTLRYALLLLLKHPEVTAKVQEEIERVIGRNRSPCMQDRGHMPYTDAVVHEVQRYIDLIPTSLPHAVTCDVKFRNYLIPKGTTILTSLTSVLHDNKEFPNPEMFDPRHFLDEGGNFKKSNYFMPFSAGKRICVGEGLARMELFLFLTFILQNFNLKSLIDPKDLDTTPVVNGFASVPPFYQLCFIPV
Sequence of Cytochrome P450 3A4 (P08684 whole entry): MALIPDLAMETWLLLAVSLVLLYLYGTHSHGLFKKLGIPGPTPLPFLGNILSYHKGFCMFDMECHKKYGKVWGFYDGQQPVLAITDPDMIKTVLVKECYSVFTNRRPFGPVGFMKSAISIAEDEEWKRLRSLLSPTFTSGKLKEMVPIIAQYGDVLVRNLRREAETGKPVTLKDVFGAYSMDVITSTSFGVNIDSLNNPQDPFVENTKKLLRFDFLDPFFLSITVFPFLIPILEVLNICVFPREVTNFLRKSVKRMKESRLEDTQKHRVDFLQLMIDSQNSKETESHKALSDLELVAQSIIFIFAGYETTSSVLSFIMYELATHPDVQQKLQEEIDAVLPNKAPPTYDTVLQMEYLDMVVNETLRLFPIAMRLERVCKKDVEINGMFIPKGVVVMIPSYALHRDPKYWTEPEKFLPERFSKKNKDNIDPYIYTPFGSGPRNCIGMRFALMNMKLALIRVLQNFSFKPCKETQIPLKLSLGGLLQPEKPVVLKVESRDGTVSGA
Sequence of Cytochrome P450 2D6 (P10635 whole entry): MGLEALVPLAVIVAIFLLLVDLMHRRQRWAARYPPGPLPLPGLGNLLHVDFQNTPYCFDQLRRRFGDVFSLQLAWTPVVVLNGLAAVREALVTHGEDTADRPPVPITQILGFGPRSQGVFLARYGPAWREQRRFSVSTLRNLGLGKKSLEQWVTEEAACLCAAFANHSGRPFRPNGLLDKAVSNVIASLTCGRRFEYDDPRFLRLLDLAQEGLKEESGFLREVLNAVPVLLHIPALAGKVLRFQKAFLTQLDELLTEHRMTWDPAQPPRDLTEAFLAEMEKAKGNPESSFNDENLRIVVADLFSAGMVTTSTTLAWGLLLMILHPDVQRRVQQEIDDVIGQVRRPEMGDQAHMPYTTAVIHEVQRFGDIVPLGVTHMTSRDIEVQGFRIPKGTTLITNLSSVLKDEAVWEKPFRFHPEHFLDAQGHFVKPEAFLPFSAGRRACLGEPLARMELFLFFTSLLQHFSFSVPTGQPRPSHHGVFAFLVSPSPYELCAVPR

Row | SMILES | IC50 [1] [nM] | IC50 [2] [nM] | other results
1 | O=C(N1CCc2ncc(C(F)(F)F)cc2C1)[C@@]12CCCC[C@@H]1C[C@@H](NC1CCOCC1)C2 | 7930 | 38900 | –
2 | COC1COCCC1N[C@@H]1C[C@H]2C[C@@H](Cl)C[C@@]2(C(=O)N2CCc3ncc(C(F)(F)F)cc3C2)C1 (mixture of isomers) | 45 | > 50000 | –
3 | O=C(N1CCc2ncc(C(F)(F)F)cc2C1)[C@@]12CCC[C@@H]1C[C@@H](NC1CCOCC1)C2 | 125 | 25700 | –
4 | COC1COCCC1N[C@@H]1C[C@H]2CC(F)(F)C[C@@]2(C(=O)N2CCc3ncc(C(F)(F)F)cc3C2)C1 (mixture of isomers) | 95 | > 50000 | –
5 | COC1COCCC1N[C@@H]1C[C@H]2C[C@@H](C(F)(F)F)C[C@@]2(C(=O)N2CCc3ncc(C(F)(F)F)cc3C2)C1 (mixture of isomers) | 263 | – | –
6 | COC1COCCC1N[C@@H]1C[C@H]2C[C@@H](C(N)=O)C[C@@]2(C(=O)N2CCc3ncc(C(F)(F)F)cc3C2)C1 (mixture of isomers) | 130 | – | –
7 | COC1COCCC1N[C@@H]1C[C@H]2CCC[C@@]2(C(=O)N2CCc3ccc(C#N)cc3C2)C1 (mixture of isomers) | 1800 | – | –
8 | COC1COCCC1N[C@@H]1C[C@H]2C[C@H](OC)C[C@@]2(C(=O)N2CCc3ncc(C(F)(F)F)cc3C2)C1 (mixture of isomers) | 210 | > 50000 | –
9 | O=C(N1CCc2ncc(C(F)(F)F)cc2C1)[C@@]12CCC[C@@H]1C[C@@H](NC1CCS(=O)(=O)CC1)C2 | 3560 | – | –
10 | COC1COCCC1N[C@@H]1C[C@H]2CCC[C@@]2(C(=O)N2CCc3ccc(OC(F)(F)F)cc3C2)C1 (mixture of isomers) | 16 | – | –
11 | COC1COCCC1N[C@@H]1C[C@H]2C[C@H](C(F)(F)F)C[C@@]2(C(=O)N2CCc3ncc(C(F)(F)F)cc3C2)C1 (mixture of isomers) | 1260 | – | –
12 | COC1COCCC1N[C@@H]1C[C@H]2C[C@@H](F)C[C@@]2(C(=O)N2CCc3ncc(C(F)(F)F)cc3C2)C1 (mixture of isomers) | 150 | – | –
13 | O=C(N1CCc2ncc(C(F)(F)F)cc2C1)[C@@]12CCC[C@@H]1C[C@@H](NCC1CCOCC1)C2 | > 25000 | 47000 | –
14 | COC1COCCC1N[C@@H]1C[C@H]2CCC[C@@]2(C(=O)N2CCc3ccc(Br)cc3C2)C1 (mixture of isomers) | 290 | 20300 | –
15 | CO[C@@H]1COCC[C@@H]1N[C@@H]1C[C@H]2CCC[C@@]2(C(=O)N2CCc3ncc(C(F)(F)F)cc3C2)C1 | – | – | AUC [3]: 12100 ng·h/mL; bioavailability [4]: 100%; half-life [5]: 3.4 h; Vd [6]: 2.3 L/kg; clearance [7]: 15.2 mL/min/kg; ED50 (Mus musculus [8]): 0.1 mg/kg; inhibition in vivo at 10 mg/kg (Mus musculus [9]): 101%; inhibition in vivo at 3 mg/kg (Mus musculus [10]): 100%; inhibition in vivo at 1 mg/kg (Mus musculus [11]): 100%; inhibition in vivo at 0.3 mg/kg (Mus musculus [12]): 89%; IC50 (Cytochrome P450 2C9): > 10000 nM; IC50 (Cytochrome P450 3A4): 7500 nM; IC50 (Cytochrome P450 2D6): > 10000 nM; IC50 (Cytochrome P450 2C19): > 10000 nM; IC50 (Cytochrome P450 1A2): > 10000 nM
16 | COC1COCCC1N[C@@H]1C[C@H]2CCC[C@@]2(C(=O)N2CCc3ncc(Br)cc3C2)C1 (mixture of isomers) | 200 | – | –
17 | O=C(N[C@@H]1C[C@H]2CCC[C@@]2(C(=O)N2CCc3ncc(C(F)(F)F)cc3C2)C1)C1CCOCC1 | > 25000 | > 50000 | –
18 | COC1COCCC1N[C@@H]1C[C@H]2C[C@H](N(C)C)C[C@@]2(C(=O)N2CCc3ncc(C(F)(F)F)cc3C2)C1 (mixture of isomers) | 8090 | – | –
19 | COC1COCCC1N[C@@H]1C[C@H]2CCC[C@@]2(C(=O)N2CCc3ncccc3C2)C1 (mixture of isomers) | > 25000 | – | –
20 | CCC(CC)N[C@@H]1C[C@H]2CCC[C@@]2(C(=O)N2CCc3ncc(C(F)(F)F)cc3C2)C1 | 3300 | > 50000 | –

Row | SMILES | IC50 [1] [nM] | IC50 [2] [nM] | other results
21 | COC1COCCC1N[C@@H]1C[C@H]2C[C@H](Cl)C[C@@]2(C(=O)N2CCc3ncc(C(F)(F)F)cc3C2)C1 (mixture of isomers) | 20 | > 50000 | –
22 | COC1COCCC1N[C@@H]1C[C@H]2CCC[C@@]2(C(=O)N2CCc3ccc(C(F)(F)F)cc3C2)C1 (mixture of isomers) | 34 | 27600 | –
23 | COC1COCCC1N[C@@H]1C[C@H]2C[C@H](O)C[C@@]2(C(=O)N2CCc3ncc(C(F)(F)F)cc3C2)C1 (mixture of isomers) | 59 | > 50000 | –
24 | COC1COCCC1N[C@@H]1C[C@H]2C[C@@H](OC)C[C@@]2(C(=O)N2CCc3ncc(C(F)(F)F)cc3C2)C1 (mixture of isomers) | 200 | > 50000 | –
25 | COC1COCCC1N[C@@H]1C[C@H]2C[C@@H](O)C[C@@]2(C(=O)N2CCc3ncc(C(F)(F)F)cc3C2)C1 (mixture of isomers) | 58 | > 50000 | –
26 | COC1COCCC1N[C@@H]1C[C@H]2CCCC[C@@]2(C(=O)N2CCc3ncc(C(F)(F)F)cc3C2)C1 (mixture of isomers) | 1070 | – | –
27 | COC1COCCC1N[C@@H]1C[C@H]2C[C@@H](N(C)C)C[C@@]2(C(=O)N2CCc3ncc(C(F)(F)F)cc3C2)C1 (stereo not given in full) | 247 | – | –
28 | COC1COCCC1N[C@@H]1C[C@H]2CCC[C@@]2(C(=O)N2CCc3ccc(F)cc3C2)C1 (mixture of isomers) | 4400 | – | –
29 | COC1COCCC1N[C@@H]1C[C@H]2C[C@H](F)C[C@@]2(C(=O)N2CCc3ncc(C(F)(F)F)cc3C2)C1 (mixture of isomers) | 23 | – | –
30 | COC1COCCC1N[C@@H]1C[C@H]2C[C@H](C(N)=O)C[C@@]2(C(=O)N2CCc3ncc(C(F)(F)F)cc3C2)C1 (mixture of isomers) | 88 | – | –
31 | COC1COCCC1N[C@@H]1C[C@H]2CCC[C@@]2(C(=O)N2CCc3ncc(Cl)cc3C2)C1 (mixture of isomers) | 1100 | – | –
32 | O=C(N1CCc2ncc(C(F)(F)F)cc2C1)[C@@]12CCC[C@@H]1C[C@@H](NC1CCCCCC1)C2 | 699 | – | –
33 | O=C(N1CCc2ncc(C(F)(F)F)cc2C1)[C@@]12CCC[C@@H]1C[C@@H](NC1CCCCC1)C2 | 1530 | – | –
34 | COC1COCCC1N[C@@H]1C[C@H]2CCC[C@@]2(C(=O)N2CCc3ncc([N+](=O)[O-])cc3C2)C1 (mixture of isomers) | 1500 | – | –
35 | O=C(N1CCc2ncc(C(F)(F)F)cc2C1)[C@@]12CCC[C@@H]1C[C@@H](NC1CCSCC1)C2 | 874 | 23100 | –
36 | O=C(N1CCc2ncc(C(F)(F)F)cc2C1)[C@@]12CCC[C@@H]1C[C@@H](NC1CCCC1)C2 | 2330 | 33500 | –
37 | COC1COCCC1N[C@@H]1C[C@H]2CCC[C@@]2(C(=O)N2CCc3ncc(OC(C)C)cc3C2)C1 (mixture of isomers) | 5600 | – | –
38 | COC1COCCC1N[C@@H]1C[C@H]2CCC[C@@]2(C(=O)N2CCc3ccc(Cl)cc3C2)C1 (mixture of isomers) | 400 | 42400 | –
39 | COc1cnc2c(c1)CN(C(=O)[C@@]13CCC[C@@H]1C[C@@H](NC1CCOCC1OC)C3)CC2 (mixture of isomers) | > 25000 | – | –
